In ChEMBL document CHEMBL4118228, “Chemical space screening around Phe3 in opioid peptides: Modulating µ versus δ agonism by Suzuki-Miyaura cross-couplings” (Bioorg Med Chem Lett, 2018):
pEC50, pIC50: −log10 of the molar value. The source made the active and inactive calls. No cut-off for these calls is given here. Non-standard residues stand in square brackets, D forms with d. Residues, ends and D or L forms follow the SMILES beside them. Phe(3-Ph) = N[C@@H](Cc1cccc(-c2ccccc2)c1)C(=O)O; Phe(2-Ph) = N[C@@H](Cc1ccccc1-c1ccccc1)C(=O)O; Bip = N[C@@H](Cc1ccc(-c2ccccc2)cc1)C(=O)O; Dmt = Cc1cc(O)cc(C)c1C[C@H](N)C(=O)O

Key:
Mu-type opioid receptor [1] = biological target: Mu-type opioid receptor (Mus musculus, UniProt P42866); test: Displacement of [125I]-DAMGO from mouse Flag-tagged mu-opioid receptor expressed in HEK293 cell membranes after 60 mins by gamma counting
Chain of Mu-type opioid receptor (Mus musculus, UniProt P42866) (P42866 whole entry): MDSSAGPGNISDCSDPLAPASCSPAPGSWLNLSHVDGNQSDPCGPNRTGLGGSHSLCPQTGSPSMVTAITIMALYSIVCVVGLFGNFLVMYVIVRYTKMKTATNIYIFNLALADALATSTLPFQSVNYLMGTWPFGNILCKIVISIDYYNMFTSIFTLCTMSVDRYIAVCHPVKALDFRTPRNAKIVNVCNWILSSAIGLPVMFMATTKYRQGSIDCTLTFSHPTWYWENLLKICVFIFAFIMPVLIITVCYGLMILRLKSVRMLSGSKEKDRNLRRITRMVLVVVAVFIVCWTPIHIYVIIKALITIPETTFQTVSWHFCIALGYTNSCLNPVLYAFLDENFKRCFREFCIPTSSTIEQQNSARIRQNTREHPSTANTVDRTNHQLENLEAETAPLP

[2] = biological target: T1, Delta-type opioid receptor (Mus musculus, UniProt P32300); test: Displacement of [125I]-Deltorphin 2 from mouse Flag-tagged delta-opioid receptor expressed in HEK293 cell membranes after 60 mins by gamma counting
T1 sequence (P32300 whole entry): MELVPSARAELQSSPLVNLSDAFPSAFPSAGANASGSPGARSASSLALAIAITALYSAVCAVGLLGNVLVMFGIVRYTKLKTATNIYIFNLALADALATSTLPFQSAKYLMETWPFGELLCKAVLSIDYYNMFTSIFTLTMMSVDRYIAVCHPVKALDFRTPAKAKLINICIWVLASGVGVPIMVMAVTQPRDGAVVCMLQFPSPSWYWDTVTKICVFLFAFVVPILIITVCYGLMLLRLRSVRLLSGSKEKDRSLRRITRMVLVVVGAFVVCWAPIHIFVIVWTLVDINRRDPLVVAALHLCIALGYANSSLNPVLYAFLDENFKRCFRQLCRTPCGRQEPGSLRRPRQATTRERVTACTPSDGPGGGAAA

Mus musculus = species: Mus musculus; test: Selectivity ratio of IC50 for mouse Flag-tagged delta-opioid receptor to IC50 for mouse Flag-tagged mu-opioid receptor
Mu-type opioid receptor [3] = biological target: Mu-type opioid receptor (Cavia porcellus, UniProt P97266); test: Agonist activity at mu-opioid receptor in guinea pig ileum assessed as inhibition of electrically induced contractions; format: functional
Chain of Mu-type opioid receptor (Cavia porcellus, UniProt P97266) (P97266 whole entry): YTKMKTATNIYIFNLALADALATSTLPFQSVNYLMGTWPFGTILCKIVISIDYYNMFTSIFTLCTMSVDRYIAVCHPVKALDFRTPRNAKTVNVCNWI

[4] = biological target: T1, Delta-type opioid receptor; test: Agonist activity at delta-opioid receptor in mouse vasa deferens assessed as inhibition of electrically induced contractions; format: functional
Mu-type opioid receptor [5] = biological target: Mu-type opioid receptor (Rattus norvegicus, UniProt P33535); test: Agonist activity at rat mu-opioid receptor expressed in HEK293 cells co-expressing Rluc2-EPAC-GFP10 biosenser assessed as inhibition of forskolin-induced cAMP level after 10 mins by fluorescence based assay; format: functional, cell-based
Chain of Mu-type opioid receptor (Rattus norvegicus, UniProt P33535) (P33535 whole entry): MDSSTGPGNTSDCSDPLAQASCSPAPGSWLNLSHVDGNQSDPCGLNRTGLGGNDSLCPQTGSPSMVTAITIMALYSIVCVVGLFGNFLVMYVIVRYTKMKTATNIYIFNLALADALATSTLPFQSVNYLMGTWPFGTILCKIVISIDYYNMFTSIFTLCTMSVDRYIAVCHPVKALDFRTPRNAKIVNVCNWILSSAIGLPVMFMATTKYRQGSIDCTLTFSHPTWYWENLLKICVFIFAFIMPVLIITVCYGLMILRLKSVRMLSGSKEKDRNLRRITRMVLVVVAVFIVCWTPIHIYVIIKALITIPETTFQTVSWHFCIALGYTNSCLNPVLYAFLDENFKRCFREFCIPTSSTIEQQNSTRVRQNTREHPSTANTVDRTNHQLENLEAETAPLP

[6] = biological target: Delta-type opioid receptor (Rattus norvegicus, UniProt P33533); test: Agonist activity at rat delta-opioid receptor expressed in HEK293 cells co-expressing Rluc2-EPAC-GFP10 biosenser assessed as inhibition of forskolin-induced cAMP level after 10 mins by fluorescence based assay; format: functional, cell-based
Chain of Delta-type opioid receptor (Rattus norvegicus, UniProt P33533) (P33533 whole entry): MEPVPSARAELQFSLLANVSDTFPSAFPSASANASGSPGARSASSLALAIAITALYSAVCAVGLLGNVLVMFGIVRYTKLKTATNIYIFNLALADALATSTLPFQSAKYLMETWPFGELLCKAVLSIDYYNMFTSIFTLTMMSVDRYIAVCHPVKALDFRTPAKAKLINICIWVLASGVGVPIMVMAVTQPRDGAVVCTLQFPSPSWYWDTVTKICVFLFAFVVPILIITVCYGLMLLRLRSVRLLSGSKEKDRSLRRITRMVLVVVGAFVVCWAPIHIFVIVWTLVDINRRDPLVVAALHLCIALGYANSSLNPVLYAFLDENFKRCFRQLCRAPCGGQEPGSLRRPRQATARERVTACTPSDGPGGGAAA

[7] = biological target: Mu-type opioid receptor (Cavia porcellus) (UniProt P97266); test: Potency index, ratio of DAMGO IC50 to compound IC50 for mu-opioid receptor in guinea pig ileum
Chain of Mu-type opioid receptor (Cavia porcellus) (P97266 whole entry): as the sequence (P97266 whole entry) above

[8] = biological target: Mu-type opioid receptor (Rattus norvegicus) (UniProt P33535); test: Potency index, ratio of DAMGO EC50 to compound EC50 for rat mu-opioid receptor expressed in HEK293 cells co-expressing Rluc2-EPAC-GFP10 biosenser by cAMP accumulation assay; format: functional, cell-based
Chain of Mu-type opioid receptor (Rattus norvegicus) (P33535 whole entry): as the sequence (P33535 whole entry) above

[9] = biological target: Mu-type opioid receptor (Cavia porcellus) (UniProt P97266); test: Antagonist activity at mu-opioid receptor in guinea pig ileum assessed as effect on electrically induced contractions; format: functional
[10] = biological target: Delta-type opioid receptor (Mus musculus) (UniProt P32300); test: Partial agonist activity at delta-opioid receptor in mouse vasa deferens assessed as inhibition of electrically induced contractions; format: functional
Chain of Delta-type opioid receptor (Mus musculus) (P32300 whole entry): as the sequence (P32300 whole entry) above

[11] = biological target: Delta-type opioid receptor (Rattus norvegicus) (UniProt P33533); test: Partial agonist activity at rat delta-opioid receptor expressed in HEK293 cells co-expressing Rluc2-EPAC-GFP10 biosenser assessed as inhibition of forskolin-induced cAMP level after 10 mins by fluorescence based assay; format: functional, cell-based
Chain of Delta-type opioid receptor (Rattus norvegicus) (P33533 whole entry): as the sequence (P33533 whole entry) above

Rattus norvegicus [12] = species: Rattus norvegicus; test: Antinociceptive activity in Sprague-Dawley rat model of thermal-induced nociception assessed as increase in latency to tail withdrawal at 1 nmol, it measured at every 10 mins for 1 hr by tail flick assay; format: functional, organism-based
Summary of the method: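 Compound given intrathecally to rats; tail-flick test measured withdrawal response to a thermal stimulus.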

Rattus norvegicus [13] = species: Rattus norvegicus; test: Potency index, ratio of antinociceptive activity of DAMGO to antinociceptive activity of compound in Sprague-Dawley rat model of thermal-induced nociception by tail flick assay; format: functional

| Compound | pIC50 (Mu-type opioid receptor [1]) | pIC50 [2] | Ratio IC50 (Mus musculus) | pIC50 (Mu-type opioid receptor [3]) | pIC50 [4] | pEC50 (Mu-type opioid receptor [5]) | pEC50 [6] | Ratio IC50 [7] | Ratio EC50 [8] | Ke [9] [nM] | IC20 [10] [nM] | Emax [11] [%] | Activity (Rattus norvegicus [12]) | Ratio (Rattus norvegicus [13]) | IC40 [10] [nM] | IC35 [10] [nM] |
| --- | --- | --- | --- | --- | --- | --- | --- | --- | --- | --- | --- | --- | --- | --- | --- | --- |
| C=Cc1ccc(C[C@H](NC(=O)[C@@H](CCCNC(=N)N)NC(=O)[C@@H](N)Cc2c(C)cc(O)cc2C)C(=O)NCC(N)=O)cc1 | 8.74 | 5.85 | 777 | 7.62 | 6.37 | – | – | – | – | – | – | – | – | – | – | – |
| C=Cc1ccccc1C[C@H](NC(=O)[C@@H](CCCNC(=N)N)NC(=O)[C@@H](N)Cc1c(C)cc(O)cc1C)C(=O)NCC(N)=O | 9.33 | 7.74 | 38 | 9.41 | 9.39 | 10.92 | 8.15 | 70 | 20 | – | – | – | – | – | – | – |
| Cc1cc(O)cc(C)c1C[C@H](N)C(=O)N[C@H](CCCNC(=N)N)C(=O)N[C@@H](Cc1ccc(-c2ccsc2)cc1)C(=O)NCC(N)=O | 8.30 | 6.51 | 61 | – | – | – | – | – | – | 138 | 3960 | – | – | – | – | – |
| CC(C)[C@H](NC(=O)[C@H](CCC(=O)O)NC(=O)[C@H](Cc1ccccc1)NC(=O)[C@@H](C)NC(=O)[C@@H](N)Cc1ccc(O)cc1)C(=O)N[C@H](C(=O)NCC(=O)O)C(C)C [DELTORPHIN] | 6.20 | – | – | 6.07 | – | – | 10.00 | – | – | – | – | – | – | – | – | – |
| C=Cc1ccccc1C[C@H](NC(=O)[C@@H](C)NC(=O)[C@@H](N)Cc1c(C)cc(O)cc1C)C(=O)NCC(N)=O | 9.60 | 8.10 | 32 | 8.93 | 8.55 | 11.22 | 8.24 | – | – | – | – | – | – | – | – | – |
| C=Cc1cccc(C[C@H](NC(=O)[C@@H](CCCNC(=N)N)NC(=O)[C@@H](N)Cc2c(C)cc(O)cc2C)C(=O)NCC(N)=O)c1 | 9.34 | 6.78 | 359 | 8.84 | 8.01 | – | – | – | – | – | – | – | – | – | – | – |
| Cc1cc(O)cc(C)c1C[C@H](N)C(=O)N[C@H](CCCNC(=N)N)C(=O)N[C@@H](Cc1ccccc1-c1ccccc1)C(=O)NCC(N)=O | 9.27 | 7.69 | 38 | 8.46 | 8.16 | – | – | – | – | – | – | – | – | – | – | – |
| Cc1cc(O)cc(C)c1C[C@H](N)C(=O)N[C@H](C)C(=O)N[C@@H](Cc1ccccc1-c1ccsc1)C(=O)NCC(N)=O | 6.62 | 6.16 | 4 | 8.90 | 8.67 | 7.46 | 7.25 | – | – | – | – | 70 | – | – | – | – |
| Cc1cc(O)cc(C)c1C[C@H](N)C(=O)N[C@H](C)C(=O)N[C@@H](Cc1ccccc1-c1ccccc1)C(=O)NCC(N)=O (H-[Dmt][dA][Phe(2-Ph)]G-NH2) | 9.46 | 7.70 | 57 | 8.80 | 8.59 | 9.92 | 8.31 | – | – | – | – | – | Active | 10 | – | – |
| Cc1cc(O)cc(C)c1C[C@H](N)C(=O)N[C@H](CCCNC(=N)N)C(=O)N[C@@H](Cc1cccc(-c2ccccc2)c1)C(=O)NCC(N)=O (H-[Dmt][dR][Phe(3-Ph)]G-NH2) | 9.07 | 6.57 | 316 | 7.21 | – | – | – | – | – | – | – | – | – | – | 117 | – |
| C[C@@H](NC(=O)[C@@H](N)Cc1ccc(O)cc1)C(=O)NCC(=O)N(C)[C@@H](Cc1ccccc1)C(=O)NCCO [DAMGO] | – | – | – | 7.55 | – | – | – | – | – | – | – | – | – | – | – | – |
| Cc1cc(O)cc(C)c1C[C@H](N)C(=O)N[C@H](CCCNC(=N)N)C(=O)N[C@@H](Cc1ccc(-c2ccccc2)cc1)C(=O)NCC(N)=O (H-[Dmt][dR][Bip]G-NH2) | 8.15 | 7.37 | 6 | – | – | – | – | – | – | 114 | 3090 | – | – | – | – | – |
| Cc1cc(O)cc(C)c1C[C@H](N)C(=O)N[C@H](CCCNC(=N)N)C(=O)N[C@@H](Cc1cccc(-c2ccsc2)c1)C(=O)NCC(N)=O | 8.99 | 6.22 | 583 | 7.52 | – | – | – | – | – | – | – | – | – | – | – | 52.8 |
| CC(C)=Cc1ccccc1C[C@H](NC(=O)[C@@H](CCCNC(=N)N)NC(=O)[C@@H](N)Cc1c(C)cc(O)cc1C)C(=O)NCC(N)=O | 9.24 | 6.23 | 1030 | 9.15 | 9.20 | 10.00 | 7.71 | – | – | – | – | – | Active | 10 | – | – |
| Cc1cc(O)cc(C)c1C[C@H](N)C(=O)N[C@H](CCCNC(=N)N)C(=O)N[C@@H](Cc1ccccc1-c1ccsc1)C(=O)NCC(N)=O | 8.84 | 6.20 | 431 | 8.81 | 8.56 | 10.40 | 7.31 | – | – | – | – | – | – | – | – | – |
